Experiments:
Felis catus [1] = species on record: Felis catus; experiment: Concentration giving half-maximal contraction of the cat iris sphincter muscle was determined in vitro; assay type: functional; conditions: Felis catus, Sphincter muscle
Method in brief: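 Compounds were tested as hydrolysed free acids on isolated cat iris sphincter in organ baths. Bath solution was bicarbonate physiological saline with glucose plus indomethacin 2.8 × 10⁻⁶ M, atropine 10⁻⁷ M and propranolol 10⁻⁶ M. Resting tension was 150 mg, with at least 30 min equilibration. Cumulative dosing was at 5–10 min intervals. Isometric contraction was normalised to each tissue's maximum, averaged over four preparations, and fitted with a Hill equation for EC50.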

Felis catus [2] = species on record: Felis catus; experiment: The maximal difference in Intraocular Pressure (IOP) between treated and control eyes. The effect was tested in cats at a dose of 1.0 (ug/eye); assay type: functional
Method in brief: (§1)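 Domestic female cats, 2–3 kg, trained for IOP measurement. One eye received a topical drop (20 µL) of drug in 0.9% NaCl with 0.5% polysorbate 80; the other eye received vehicle. IOP was read by pneumatonometer under oxibuprocain local anaesthesia before dosing and at 1, 3, 6 and 23 h. The maximal treated-minus-control difference was taken. Area between curves is the treated-eye AUC minus control-eye AUC, per animal.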

Felis catus [3] = species on record: Felis catus; experiment: The maximal difference in Intraocular Pressure (IOP) between treated and control eyes. The effect was tested in cats at a dose of 3.0 (ug/eye); assay type: functional; method in brief: as §1
Felis catus [4] = species on record: Felis catus; experiment: The mean ocular irritation in the treated eyes. An arbitrary scale of from 0 to 3 was used, 0 indicates absence of irritation and 3 complete closure of the lids. The effect was tested in cats at a dose of 1.0 (ug/eye); assay type: functional
Method in brief: (§2)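 Ocular irritation was scored in the treated eye of trained female cats, 2–3 kg. Drug was given as one topical 20 µL drop in 0.9% NaCl with 0.5% polysorbate 80. The contralateral eye got vehicle only.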

Felis catus [5] = species on record: Felis catus; experiment: The mean ocular irritation in the treated eyes. An arbitrary scale of from 0 to 3 was used, 0 indicates absence of irritation and 3 complete closure of the lids. The effect was tested in cats at a dose of 3.0 (ug/eye); assay type: functional; method in brief: as §2
Felis catus [6] = species on record: Felis catus; experiment: The maximal difference in […] pupil diameter between treated and control eyes. The effect was tested in cats at a dose of 1.0 (ug/eye); assay type: functional
Method in brief: (§3)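 Trained female cats, 2–3 kg, were dosed unilaterally with one 20 µL topical drop of drug in 0.9% NaCl/0.5% polysorbate 80, with vehicle in the contralateral eye. Horizontal pupil diameter was measured with a millimetre ruler under constant 10 lux illumination before dosing and at 1, 3, 6 and 23 h. Reported as maximal treated–control difference or as area between curves, per animal.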

Felis catus [7] = species on record: Felis catus; experiment: The maximal difference in […] pupil diameter between treated and control eyes. The effect was tested in cats at a dose of 3.0 (ug/eye); assay type: functional; method in brief: as §3
Felis catus [8] = species on record: Felis catus; experiment: The mean area between curves for Intraocular Pressure (IOP) measured in treated and control eyes. The effect was tested in cats at a dose of 1.0 (ug/eye); assay type: functional; method in brief: as §1
Felis catus [9] = species on record: Felis catus; experiment: The mean area between curves for Intraocular Pressure (IOP) measured in treated and control eyes. The effect was tested in cats at a dose of 3.0 (ug/eye); assay type: functional; method in brief: as §1
Felis catus [10] = species on record: Felis catus; experiment: The mean area between curves for pupil diameter between treated and control eyes. The effect was tested in cats at a dose of 1.0 (ug/eye); assay type: functional; method in brief: as §3
Felis catus [11] = species on record: Felis catus; experiment: The mean area between curves for pupil diameter between treated and control eyes. The effect was tested in cats at a dose of 3.0 (ug/eye); assay type: functional; method in brief: as §3
Monkey [12] = experiment: The mean area between curves for Intraocular Pressure (IOP) measured in treated and control eyes. The effect was tested in monkey at a dose of 3.0 (ug/eye); assay type: functional, Cercopithecidae
Method in brief: (§4)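 Cynomolgus monkeys trained for IOP measurement were sedated with ketamine (2–3 mg/kg) for transport and seated in restraint chairs under oxibuprocain local anaesthesia. One eye received a 10 µL drop of drug in 0.9% NaCl/0.5% polysorbate 80; the fellow eye received vehicle. IOP was read by pneumatonometer calibrated for monkey eyes before dosing and at 1, 2, 4 and 6 h. Matched-pair t test, n = 6.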

Monkey [13] = experiment: The maximal difference in Intraocular Pressure (IOP) measured in treated and control eyes. The effect was tested in monkey at a dose of 3.0 (ug/eye); assay type: functional, Cercopithecidae; method in brief: as §4
Oryctolagus cuniculus [14] = species on record: Oryctolagus cuniculus; experiment: The maximal difference in conjunctival hyperemia between treated and control eyes. The effect was tested in rabbit at a dose of 0.5 (ug/eye)
Oryctolagus cuniculus [15] = species on record: Oryctolagus cuniculus; experiment: The mean area between curves for conjunctival hyperemia between treated and control eyes. The effect was tested in rabbit at a dose of 0.5 (ug/eye)
Felis catus [16] = species on record: Felis catus; experiment: The maximal difference in Intraocular Pressure (IOP) between treated and control eyes. The effect was tested in cats at a dose of 10.0 (ug/eye); assay type: functional; method in brief: as §1
Felis catus [17] = species on record: Felis catus; experiment: The mean ocular irritation in the treated eyes. An arbitrary scale of from 0 to 3 was used, 0 indicates absence of irritation and 3 complete closure of the lids. The effect was tested in cats at a dose of 10.0 (ug/eye); assay type: functional; method in brief: as §2
Felis catus [18] = species on record: Felis catus; experiment: The maximal difference in […] pupil diameter between treated and control eyes. The effect was tested in cats at a dose of 10.0 (ug/eye); assay type: functional; method in brief: as §3
Felis catus [19] = species on record: Felis catus; experiment: The mean area between curves for pupil diameter between treated and control eyes. The effect was tested in cats at a dose of 10.0 (ug/eye); assay type: functional; method in brief: as §3
Monkey [20] = experiment: The maximal difference in Intraocular Pressure (IOP) measured in treated and control eyes. The effect was tested in monkey at a dose of 1.0 (ug/eye); assay type: functional, Cercopithecidae; method in brief: as §4
Monkey [21] = experiment: The mean area between curves for Intraocular Pressure (IOP) measured in treated and control eyes. The effect was tested in monkey at a dose of 1.0 (ug/eye); assay type: functional, Cercopithecidae; method in brief: as §4
Felis catus [22] = species on record: Felis catus; experiment: The mean area between curves for Intraocular Pressure (IOP) measured in treated and control eyes. The effect was tested in cats at a dose of 10.0 (ug/eye); assay type: functional; method in brief: as §1

Question: `Cc1cccc(CCC(O)/C=C/[C@@H]2[C@@H](C/C=C\CCCC(=O)O)[C@@H](O)C[C@H]2O)c1` (stereo partly drawn) was tested. Which EC50 (Felis catus [1]) did it give?
Answer: 4.3 nM

Question: With `CCCCC[C@H](O)/C=C/[C@@H]1[C@@H](C/C=C\CCCC(=O)O)[C@@H](O)C[C@H]1O` [DINOPROST] as the compound, how does the EC50 (Felis catus [1]) read?
Answer: 6.7 nM

Question: What does the source list for `CC(C)OC(=O)CCC/C=C\C[C@@H]1[C@@H](/C=C/[C@H](O)CCc2cccc(Br)c2)[C@H](O)C[C@@H]1O`?
Answer: Imax (Felis catus [2]): <1.2 mmHg; Imax (Felis catus [3]): -2 mmHg; Irritation (Felis catus [4]): 0 arbitrary units; Irritation (Felis catus [5]): 0 arbitrary units; Pmax (Felis catus [6]): < -3.8 mm; Pmax (Felis catus [7]): < -5.3 mm; I ABC (Felis catus [8]): 0.2; I ABC (Felis catus [9]): -6.2; P ABC (Felis catus [10]): <-50.3; P ABC (Felis catus [11]): <-71; I ABC (Monkey [12]): -6; Imax (Monkey [13]): -1.4 mmHg; Hmax (Oryctolagus cuniculus [14]): <1.2; H ABC (Oryctolagus cuniculus [15]): <2

Question: For `O=C(O)CCC/C=C\C[C@@H]1[C@@H](/C=C/[C@@H](O)CCc2ccc(Br)cc2)[C@H](O)C[C@@H]1O`, which EC50 (Felis catus [1]) is on record?
Answer: 35 nM

Question: What does the source list for `Cc1cccc(CC[C@H](O)/C=C/[C@@H]2[C@@H](C/C=C\CCCC(=O)OC(C)C)[C@@H](O)C[C@H]2O)c1`?
Answer: Imax (Felis catus [2]): -1 mmHg; Imax (Felis catus [16]): 2.3 mmHg; Imax (Felis catus [3]): 1.2 mmHg; Irritation (Felis catus [4]): 0.3 arbitrary units; Irritation (Felis catus [17]): 0 arbitrary units; Irritation (Felis catus [5]): 0.1 arbitrary units; Pmax (Felis catus [6]): < -6.8 mm; Pmax (Felis catus [18]): < -8.8 mm; Pmax (Felis catus [7]): < -8.3 mm; I ABC (Felis catus [8]): -17; I ABC (Felis catus [9]): 8; P ABC (Felis catus [10]): <-85; P ABC (Felis catus [19]): <-149; P ABC (Felis catus [11]): <-122; I ABC (Monkey [12]): -0.1; Imax (Monkey [20]): <-2.5 mmHg; I ABC (Monkey [21]): -3.6; Imax (Monkey [13]): <-0.6 mmHg; I ABC (Felis catus [22]): 14.1; Hmax (Oryctolagus cuniculus [14]): <1.6; H ABC (Oryctolagus cuniculus [15]): <4.9

Question: `CC(C)OC(=O)CCC/C=C\C[C@@H]1[C@@H](/C=C/[C@H](O)CCc2ccc(-c3ccccc3)cc2)[C@H](O)C[C@@H]1O` was tested. Which Imax (Felis catus [2]) did it give?
Answer: <-1 mmHg

Question: What about the Imax (Felis catus [16]) of the same compound?
Answer: -0.3 mmHg

Question: What about the Pmax (Felis catus [6]) of the same compound?
Answer: 0.5 mm

Question: And the Pmax (Felis catus [18])?
Answer: < -0.8 mm

Question: And the “I ABC” value (Felis catus [8])?
Answer: -8.3

Question: And the “P ABC” value (Felis catus [10])?
Answer: 1.8

Question: And the “P ABC” value (Felis catus [19])?
Answer: -3.8

Question: And the “I ABC” value (Felis catus [22])?
Answer: -2

Question: And the Hmax (Oryctolagus cuniculus [14])?
Answer: <0.5

Question: And the “H ABC” value (Oryctolagus cuniculus [15])?
Answer: 0.7

Question: Which results are given for `CC(C)OC(=O)CCC/C=C\C[C@@H]1[C@@H](/C=C/[C@@H](O)CCc2cccc(Br)c2)[C@H](O)C[C@@H]1O`?
Answer: Imax (Felis catus [2]): -1 mmHg; Imax (Felis catus [16]): <-3.3 mmHg; Imax (Felis catus [3]): -2.7 mmHg; Irritation (Felis catus [4]): 0.2 arbitrary units; Irritation (Felis catus [17]): 0.2 arbitrary units; Irritation (Felis catus [5]): 0.3 arbitrary units; Pmax (Felis catus [6]): < 6.3 mm; Pmax (Felis catus [18]): < -6.7 mm; Pmax (Felis catus [7]): < -6.8 mm; I ABC (Felis catus [8]): -12.9; I ABC (Felis catus [9]): -42.5; P ABC (Felis catus [10]): <-99; P ABC (Felis catus [19]): <-138; P ABC (Felis catus [11]): <-125; I ABC (Monkey [12]): -6.5; Imax (Monkey [13]): -2 mmHg; I ABC (Felis catus [22]): <-49; Hmax (Oryctolagus cuniculus [14]): <1.5; H ABC (Oryctolagus cuniculus [15]): 4.8

Question: `O=C(O)CCC/C=C\C[C@@H]1[C@@H](/C=C/C(O)CCc2ccccc2)[C@H](O)C[C@@H]1O` (stereo partly drawn) was tested. Which EC50 (Felis catus [1]) did it give?
Answer: 0.71 nM

— ChEMBL document CHEMBL1128437, “Derivatives of 17-phenyl-18,19,20-trinorprostaglandin F2 alpha isopropyl ester: potential antiglaucoma agents” (J Med Chem, 1995)
